Screens deposited in PubChem BioAssay by Broad Institute.
Most compounds without a hit are left out; they make up all but 0.98% or so of the library.
Rtt109 Vps75 = C. albicans Rtt109 histone acetyltransferase inhibition. inhibition, % at 34.9 µM. purified Rtt109/Vps75, ThioGlo CoA-SH fluorescence, 4 h. hit rate 0.16% among 330,000;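 active = inhibition of at least 50% in every replicate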
ERAP1 inh = blocks human ERAP1 aminopeptidase activity. recombinant ERAP1, Leu-AMC fluorescence, 60 min. inhibition, % at 10.7 µM. hit rate 0.15% among 340,000;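 active = mean replicate inhibition of at least 30%, or all replicates individually reaching that 30% level; inactive = mean below 30% and not every replicate reaching it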;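 also: 0% = neutral control wells and 100% = L-leucinethiol positive control wells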
Target sequence (Q9NZ08 whole entry, looked up): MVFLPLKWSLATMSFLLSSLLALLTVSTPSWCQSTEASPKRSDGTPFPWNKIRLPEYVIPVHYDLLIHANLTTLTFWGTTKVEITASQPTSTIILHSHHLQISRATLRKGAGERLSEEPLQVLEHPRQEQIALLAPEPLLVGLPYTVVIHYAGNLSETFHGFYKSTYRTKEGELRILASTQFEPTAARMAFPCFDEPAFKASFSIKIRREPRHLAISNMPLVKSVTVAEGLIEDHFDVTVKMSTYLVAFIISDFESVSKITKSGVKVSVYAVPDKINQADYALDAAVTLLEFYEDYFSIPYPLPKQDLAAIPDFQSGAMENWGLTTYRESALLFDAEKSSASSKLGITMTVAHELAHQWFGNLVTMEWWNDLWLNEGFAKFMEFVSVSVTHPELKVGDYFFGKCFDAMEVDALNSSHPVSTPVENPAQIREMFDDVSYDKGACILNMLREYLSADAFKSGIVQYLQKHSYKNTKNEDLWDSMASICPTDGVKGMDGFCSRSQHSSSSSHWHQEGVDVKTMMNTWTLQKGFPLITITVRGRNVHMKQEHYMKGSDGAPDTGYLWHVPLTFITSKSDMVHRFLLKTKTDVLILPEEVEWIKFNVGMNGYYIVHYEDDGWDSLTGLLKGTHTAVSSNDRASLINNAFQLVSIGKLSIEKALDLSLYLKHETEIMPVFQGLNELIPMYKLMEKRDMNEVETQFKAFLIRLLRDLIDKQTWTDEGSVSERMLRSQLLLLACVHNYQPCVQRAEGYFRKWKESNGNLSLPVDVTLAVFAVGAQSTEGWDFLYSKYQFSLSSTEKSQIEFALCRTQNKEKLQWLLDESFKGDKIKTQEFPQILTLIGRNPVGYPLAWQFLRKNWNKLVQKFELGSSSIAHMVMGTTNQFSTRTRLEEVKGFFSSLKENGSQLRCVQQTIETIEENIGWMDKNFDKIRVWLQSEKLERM
Statin myotox sup = protects C2C12 myotubes from simvastatin toxicity; ATP luminescence, 48 h; scaled: DMSO 0, geranylgeraniol control 100; rescue of ATP level, % at 7.49 µM; hit rate 0.78% among 330,000; AID 602340;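 active = mean ATP rescue above about 67%, or every replicate alone reaching that limit, limit read from the data, passing the limit was not always enough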;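 also: myotubes were challenged with 10 µM simvastatin during compound exposure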
S100A4 MyoIIA = inhibitors of human S100A4 binding to myosin IIA peptide. hit rate 0.14% among 360,000. P26447. inhibition, % at 10.7 µM. S100A4/TAMRA-MyoIIA peptide fluorescence polarization;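 active = mean inhibition of at least 70% across replicates, with every replicate also reaching that level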
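Material: S100A4 monomer (human). Medium: Calcium-containing HEPES buffer, pH 7.2. Probe or stimulus: labelled myosin peptide probe, 5 nM. Compound dosing: one concentration per compound. Timing: polarization read 5 min after assay mix addition, stable 5–60 min. Benchmarks: DMSO as neutral control, TFP as positive control.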
PGC1a acetyl inh = PGC1a acetylation modulation, inhibitor mode; U2OS PGC1a acetylation, AlphaScreen anti-acetyl-lysine; with virally co-expressed GCN5 acetyltransferase; hit rate 0.17% among 350,000; AID 651687; inhibition, % at 15.6 µM;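 active = every replicate shows inhibition of at least 40%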;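 also: 0% = neutral control wells and 100% = positive control wells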
* = called active by the depositor; . = no result given.

SMILES	Rtt109 Vps75	ERAP1 inh	Statin myotox sup	S100A4 MyoIIA	PGC1a acetyl inh
C/C(=N\NC(=O)CNc1cccc(Cl)c1C)C1CC1	-19.0	-5.7	.	2.0	1.5
Cc1cccn2c(=O)c(C=O)c(N3CC(C)OC(C)C3)nc12 (stereo not drawn)	2.9	-1.4	.	5.2	-3.3
CCS(=O)(=O)c1ncc(Cl)c(C(=O)Nc2ccccc2OC)n1	2.0	4.3	143.9*	-7.0	.
CN1C(=S)N2CCCN2C1c1ccccc1 (stereo not drawn)	-0.1	1.8	28.8	0.0	6.6
CCOc1ccccc1Nc1ncnc2ccc(Br)cc12	-0.9	-0.3	.	-5.1	.
Cn1c(=O)c(=O)n(C)c2cc(N3CCOCC3)c(NS(=O)(=O)c3ccc([N+](=O)[O-])cc3)cc21	-2.1	7.6	108.7*	2.4	5.6
COc1cc2ncnc(NCc3ccccc3)c2cc1OC	10.3	.	-21.6	.	22.2
CCCN1C[C@H](C)[C@@H](OC)CN(C)C(=O)c2cc(NC(=O)Nc3ccccc3F)ccc2OC[C@@H]1C	.	.	-34.3	9.4	-0.3
N=c1c(C(=O)NCCN2CCOCC2)cc2c(=O)n3ccccc3nc2n1CCCN1CCOCC1	.	36.6*	-17.2	2.9	.
ONC(=Nc1ccccc1)C(=Nc1ccccc1)NO	-3.3	.	85.7*	.	-5.3
CCNC(=O)C[C@@H]1C=C[C@@H](NC(=O)C2CCC2)[C@H](CO)O1	.	0.0	-3.3	-4.8	-3.1
CCC(=O)N(C)C[C@H]1Oc2cc(C3=CCCC3)ccc2S(=O)(=O)N([C@@H](C)CO)C[C@@H]1C	.	0.3	-1.1	-80.0	4.7
COc1ccc(NC(=O)N(C)C[C@@H]2Oc3ccc(NS(=O)(=O)c4c(C)noc4C)cc3C(=O)N([C@@H](C)CO)C[C@@H]2C)cc1	.	1.2	-7.6	-16.5	-8.7
Nc1cc(Oc2cccnc2)cc([N+](=O)[O-])c1	2.1	-1.5	.	6.5	-1.2
CN(C)S(=O)(=O)n1cc(/C=C(\NC(=O)c2ccccc2)C(=O)N2CCCC2)c2ccccc21	73.7*	-2.0	2.2	1.2	-9.7
CCSc1nnc(NC(=O)c2c(-c3ccccc3Cl)noc2C)s1	-2.9	.	126.0*	.	-2.3
CC1(C)NC(=O)N(CC(=O)OCC(=O)NC(=O)c2ccccc2)C1=O	-6.8	63.7*	.	-3.3	.
CC(C)C(=O)Nc1ccc2c(c1)nc(CCN1CCCCC1)n2C	-8.3	4.8	-3.7	2.2	-2.6
OCC#CCSc1nnc(-c2ccncc2)o1	3.9	.	.	.	1.8
C=CCNS(=O)(=O)c1cccc2cc(C(=O)O)c(O)cc12	-101.0	.	-7.7	.	95.5*
Cn1c(=O)[nH]c(=O)c2c1nc(CN1CCN(c3cccc(Cl)c3)CC1)n2CCc1ccccc1	29.5	-2.5	92.4*	5.3	10.2
Cc1cccc(NC(=O)C2CCCN(S(=O)(=O)c3cccc4nsnc34)C2)n1 (stereo not drawn)	3.2	.	108.5*	.	-9.3
CCCS(=O)(=O)NCc1cn2cccc(C)c2n1	-6.9	-1.0	4.2	9.1	-3.2
Cc1ccccc1C(=O)NCCNC(=O)c1ccco1	50.6*	-2.4	0.9	4.4	12.5
O=C(CS(=O)(=O)c1ccccc1)Nc1ncc([N+](=O)[O-])s1	11.6	2.6	1.2	-7.6	4.4
CN(C)CCCNc1nc(N)c([N+](=O)[O-])c(NCCO)n1	-0.3	-0.5	87.3*	-4.0	-11.6
Cc1nn2c3ccccc3n(C)c2nc1=O	-1.5	.	.	.	13.1
CN(C)c1ccc(NC(=O)/C=C/c2ccccc2Cl)cc1	56.1*	.	.	.	-6.9
C[C@H]1CN([C@@H](C)CO)C(=O)c2cccc(NC(=O)Nc3ccc4c(c3)OCO4)c2O[C@@H]1CN(C)CC1CCCCC1	.	-0.5	86.1*	5.3	-16.1
CN(C)S(=O)(=O)c1ccc(S(=O)(=O)N(CC(=O)Nc2ccccc2)CC2CCCO2)cc1 (stereo not drawn)	-4.2	.	85.3*	.	-6.9
